pEC50: −log10 of the molar value.
Key:
[1] = target: T1, Muscarinic acetylcholine receptor M4 (Homo sapiens, UniProt P08173); test: Positive allosteric modulation of human muscarinic acetylcholine M4/Gqi5 receptor expressed in CHO cells in presence of acetylcholine at EC20 concentration by calcium mobilization assay; assay type: functional, cell-based; details: for EC50: cho; for pEC50: read-out: EC50
T1 sequence (P08173 whole entry): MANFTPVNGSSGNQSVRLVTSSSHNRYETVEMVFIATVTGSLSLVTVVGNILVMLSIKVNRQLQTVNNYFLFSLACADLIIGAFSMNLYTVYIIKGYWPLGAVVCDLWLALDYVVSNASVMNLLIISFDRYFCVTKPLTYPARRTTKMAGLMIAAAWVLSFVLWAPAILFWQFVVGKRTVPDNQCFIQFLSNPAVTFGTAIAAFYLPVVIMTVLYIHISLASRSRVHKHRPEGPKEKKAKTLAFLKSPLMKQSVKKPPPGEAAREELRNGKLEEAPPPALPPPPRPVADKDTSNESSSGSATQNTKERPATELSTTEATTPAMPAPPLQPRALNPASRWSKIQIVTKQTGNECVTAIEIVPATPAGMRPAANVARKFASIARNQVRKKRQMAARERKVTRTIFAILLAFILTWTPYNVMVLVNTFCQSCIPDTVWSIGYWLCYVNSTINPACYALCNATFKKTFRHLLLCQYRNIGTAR

[2] = target: T2, Muscarinic acetylcholine receptor M4 (Homo sapiens) (UniProt P08173); test: Positive allosteric modulation of human muscarinic acetylcholine M4/Gqi5 receptor expressed in CHO cells in presence of acetylcholine at EC20 concentration by calcium mobilization assay relative to control; assay type: functional, cell-based
T2 sequence (whole entry): T1 sequence (P08173 whole entry)
In short: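 CHO cells stably expressing human M4 with a chimeric Gq protein were tested by calcium mobilization in the presence of an EC20 fixed concentration of acetylcholine. EC50 values come from concentration-response curves. Efficacy is given as % of the maximal acetylcholine response. Each value is n = 1 independent experiment run in triplicate.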

[3] = Intrinsic clearance in rat liver microsomes; details: read-out: CLH
[4] = Brain to plasma partition coefficient, Kp of the compound in Sprague-Dawley rat at 0.2 mg/kg, iv measured at […]; assay type: ADME, organism-based; details: time 0.25 hrs
[5] = Intrinsic clearance in human liver microsomes; details: read-out: CLH
[6] = filed as positive allosteric modulator

SMILES: Cc1ccc(CNc2ncnc3c2sc2nc(C)cc(C)c23)c(F)c1
- EC50 [1]: Not Active

SMILES: COc1ccc(CNc2nccc3c2sc2nc(C)cc(C)c23)cc1F
- %max [2, 6]: 90%

SMILES: Cc1cc(C)c2c(n1)sc1c(N3CCCC3)nccc12
- predicted hepatic clearance [3]: 68 mL/min/kg
- Kp [4]: 37.1
- %max [2, 6]: 98%
- predicted hepatic clearance [5]: 19 mL/min/kg

SMILES: Cc1cc(C)c2c(n1)oc1c(NC3CC3)ncnc12
- %max [2, 6]: 64%

SMILES: Cc1cc(C)c2c(n1)sc1c(NCc3ccc(CN4CCOCC4)cc3)ncnc12
- pEC50 [1]: 5.95
- %max [2, 6]: 47%

SMILES: Cc1cc(C)c2c(n1)sc1c(-c3nccs3)ncnc12
- %max [2, 6]: 62%

SMILES: Cc1cc(C)c2c(n1)sc1c(C)ncnc12
- %max [2, 6]: 58%

SMILES: Cc1cc(C)c2c(n1)sc1c(N3CCCC3)ncnc12
- predicted hepatic clearance [3]: 68 mL/min/kg
- Kp [4]: 5.36
- %max [2, 6]: 67%
- predicted hepatic clearance [5]: 18 mL/min/kg

SMILES: Cc1cc(C)c2c(n1)sc1c(NCc3ccc(OC(F)F)cc3)ncnc12
- pEC50 [1]: 5.40
- %max [2, 6]: 45%

SMILES: Cc1cc(C)c2c(n1)sc1c(N(C)C)nccc12
- %max [2, 6]: 82%

SMILES: COc1ccc(CNc2ncnc3c2oc2nc(C)cc(C)c23)cc1F
- EC50 [1]: Not Active

SMILES: Cc1cc(C)c2c(n1)sc1c(NC3CCCC3)nccc12
- %max [2, 6]: 71%

SMILES: Cc1cc(C)c2c(n1)sc1c(C3CCN(CC4CC4)CC3)ncnc12
- EC50 [1]: Not Active

SMILES: Cc1cc(C)c2c(n1)sc1c(NC3CCC3)nccc12
- predicted hepatic clearance [3]: 69 mL/min/kg
- Kp [4]: 10.4
- %max [2, 6]: 90%
- predicted hepatic clearance [5]: 20 mL/min/kg

SMILES: Cc1cc(C)c2c(n1)oc1c(NCc3ccc(C(C)(C)O)cc3)ncnc12
- EC50 [1]: Not Active

SMILES: Cc1cc(C)c2c(n1)sc1c(C3CCNCC3)ncnc12
- %max [2, 6]: 44%

SMILES: Cc1cc(C)c2c(n1)sc1c(C3CCCCC3)ncnc12
- %max [2, 6]: 71%

SMILES: Cc1cc(C)c2c(n1)sc1c(NC3CC(c4ccncc4)C3)ncnc12 (stereo not given)
- pEC50 [1]: 6.47
- %max [2, 6]: 67%

SMILES: Cc1cc(C)c2c(n1)sc1c(NCc3ccc(OC(F)(F)F)cc3)ncnc12
- EC50 [1]: Not Active

SMILES: Cc1cc(C)c2c(n1)sc1c(NCc3ccc4c(c3)COC4)ncnc12
- pEC50 [1]: 5.94
- %max [2, 6]: 41%

SMILES: Cc1cc(C)c2c(n1)sc1c(NCc3ccc4sccc4c3)ncnc12
- EC50 [1]: Not Active

SMILES: Cc1cc(C)c2c(n1)sc1c(NCc3ccc4c(n3)CCC4)ncnc12
- pEC50 [1]: 5.59
- %max [2]: 30%

SMILES: Cc1cc(C)c2c(n1)sc1c(NCc3ccc(F)c(Cl)c3)ncnc12
- EC50 [1]: Not Active

SMILES: Cc1cc(C)c2c(n1)sc1c(NCc3ccc(-n4ccnc4)nc3)ncnc12
- pEC50 [1]: 5.81
- %max [2]: 34%

SMILES: Cc1cc(C)c2c(n1)sc1c(N3CC4(COC4)C3)ncnc12
- predicted hepatic clearance [3]: 63 mL/min/kg
- Kp [4]: 4.47
- %max [2, 6]: 84%
- predicted hepatic clearance [5]: 18 mL/min/kg

SMILES: Cc1cc(C)c2c(n1)sc1c(C3CCN(C(=O)C4(C)CC4)CC3)ncnc12
- predicted hepatic clearance [3]: 59 mL/min/kg
- Kp [4]: 0.54
- pEC50 [1]: 6.63
- %max [2, 6]: 72%
- predicted hepatic clearance [5]: 11 mL/min/kg

SMILES: Cc1cc(C)c2c(n1)sc1c(NCc3ncc(F)cn3)ncnc12
- pEC50 [1]: < 5.00
- %max [2]: 30%

SMILES: Cc1cc(C)c2c(n1)sc1c(N3CC(F)(F)C3)ncnc12
- %max [2, 6]: 69%

SMILES: Cc1cc(C)c2c(n1)sc1c(OCc3ccc(C(C)(C)O)cc3)ncnc12
- pEC50 [1]: 5.06
- %max [2, 6]: 40%

SMILES: Cc1cc(C)c2c(n1)oc1c(NC3CCC3)ncnc12
- %max [2, 6]: 44%

SMILES: Cc1cc(C)c2c(n1)sc1c(C3CC3)ncnc12
- %max [2, 6]: 62%

SMILES: Cc1cc(C)c2c(n1)sc1c(NCc3cnc(C)nc3)ncnc12
- %max [2, 6]: 54%

SMILES: Cc1cc(C)c2c(n1)sc1c(C3CCN(C(=O)C4CC4)CC3)ncnc12
- %max [2, 6]: 62%

SMILES: Cc1cc(C)c2c(n1)sc1c(NCc3ccc(C(C)(C)O)cc3)ncnc12
- %max [2, 6]: 76%

SMILES: Cc1cc(C)c2c(n1)sc1c(NCc3ccc(C(C)(C)O)cc3F)ncnc12
- pEC50 [1]: 5.63
- %max [2, 6]: 74%

SMILES: Cc1cc(C)c2c(n1)oc1c(N3CCCC3)ncnc12
- EC50 [1]: Not Active

SMILES: Cc1cc(C)c2c(n1)sc1c(NCc3ccc(C(F)(F)F)cn3)ncnc12
- EC50 [1]: Not Active

SMILES: Cc1cc(C)c2c(n1)sc1c(N3CCC3)ncnc12
- predicted hepatic clearance [3]: 64 mL/min/kg
- Kp [4]: 6.49
- %max [2, 6]: 59%
- predicted hepatic clearance [5]: 20 mL/min/kg

SMILES: Cc1cc(C)c2c(n1)sc1c(NC3CN(c4ncc(C(F)(F)F)cn4)C3)ncnc12
- %max [2, 6]: 52%

SMILES: Cc1cc(C)c2c(n1)sc1c(C3CCOCC3)ncnc12
- pEC50 [1]: 6.82
- %max [2, 6]: 99%

SMILES: Cc1cc(C)c2c(n1)sc1c(N3CC4CC4C3)ncnc12 (stereo not given)
- %max [2, 6]: 75%

SMILES: Cc1cc(C)c2c(n1)oc1c(NC3CN(c4ncc(C(F)(F)F)cn4)C3)ncnc12
- EC50 [1]: Not Active

SMILES: Cc1cc(C)c2c(n1)sc1c(NC3CN(c4ncc(C(F)(F)F)cn4)C3)nccc12
- %max [2, 6]: 80%

SMILES: COc1ccc(C2CC2Nc2ncnc3c2sc2nc(C)cc(C)c23)cc1 (stereo not given)
- %max [2, 6]: 61%

SMILES: Cc1cc(C)c2c(n1)sc1c(NCc3ccc(S(C)(=O)=O)cc3)ncnc12
- predicted hepatic clearance [3]: 50 mL/min/kg
- Kp [4]: 0.45
- %max [2, 6]: 42%
- predicted hepatic clearance [5]: 12 mL/min/kg

SMILES: Cc1cc(C)c2c(n1)oc1c(NC3CN(c4cc(Cl)ncc4Cl)C3)ncnc12
- %max [2, 6]: 49%

SMILES: Cc1cc(C)c2c(n1)sc1c(C3CCN(c4cncc(F)c4)CC3)ncnc12
- EC50 [1]: Not Active

SMILES: Cc1cc(C)c2c(n1)sc1c(NCc3ccc(C(C)(C)O)cc3)nccc12
- predicted hepatic clearance [3]: 58 mL/min/kg
- Kp [4]: 2.27
- %max [2, 6]: 101%
- predicted hepatic clearance [5]: 15 mL/min/kg

SMILES: Cc1cc(C)c2c(n1)sc1c(NC3CCC3)ncnc12
- %max [2, 6]: 76%

SMILES: COCC1CN(c2ncnc3c2sc2nc(C)cc(C)c23)C1
- %max [2, 6]: 50%

Source: ChEMBL document CHEMBL5029174, “Discovery of structurally distinct tricyclic M4 positive allosteric modulator (PAM) chemotypes - Part 2” (Bioorg Med Chem Lett, 2021)
